Measurements reported in ChEMBL document CHEMBL2150936, “Anticancer activity of small amphipathic β²,²-amino acid derivatives” (Eur J Med Chem, 2012).

What was measured:
LOX IMVI = assay: Cytotoxicity against human LOXIMVI cells after 4 hrs by MTT assay; format: functional, cell-based
Hs-578T = assay: Cytotoxicity against human Hs578T cells after 4 hrs by MTT assay; format: functional, cell-based
SK-OV-3 = assay: Cytotoxicity against human SKOV3 cells after 4 hrs by MTT assay; format: functional, cell-based; conditions: SK-OV-3, 4 h
EKVX = assay: Cytotoxicity against human EKVX cells after 4 hrs by MTT assay; format: functional, cell-based
COLO 205 = assay: Cytotoxicity against human COLO205 cells after 4 hrs by MTT assay; format: functional, cell-based; conditions: COLO 205, 4 h
Ramos [1] = assay: Selectivity index, ratio of EC50 for human MRC5 cells to IC50 for human Ramos cells; format: functional
Summary of the method: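 Ramos cells were seeded at 4 × 10^5 cells/ml in serum-free RPMI-1640, and compounds in RPMI-1640 were added at once. MRC-5 fibroblasts were seeded at 1 × 10^5 cells/ml in MEM with 10% FBS, grown overnight, and the medium was then replaced with compound. Both were incubated 4 h at 37 °C, 5% CO2, then given MTT for 2 h. Formazan was dissolved in acidic isopropanol and read at 590 nm. Survival was expressed relative to the untreated medium control. SI = MRC-5 EC50 / Ramos IC50.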

OVCAR-8 = assay: Cytotoxicity against human OVCAR8 cells after 4 hrs by MTT assay; format: functional, cell-based; conditions: OVCAR-8, 4 h
Malme-3M = assay: Cytotoxicity against human MALME-3M cells after 4 hrs by MTT assay; format: functional, cell-based
NCI/ADR-RES = assay: Cytotoxicity against human NCI/ADR-RES cells after 4 hrs by MTT assay; format: functional, cell-based
SNB-19 = assay: Cytotoxicity against human SNB19 cells after 4 hrs by MTT assay; format: functional, cell-based; conditions: SNB-19, 4 h
SK-MEL-2 = assay: Cytotoxicity against human SK-MEL-2 cells after 4 hrs by MTT assay; format: functional, cell-based; conditions: SK-MEL-2, 4 h
NCI-H322M = assay: Cytotoxicity against human NCI-H322M cells after 4 hrs by MTT assay; format: functional, cell-based
M14 = assay: Cytotoxicity against human M14 cells after 4 hrs by MTT assay; format: functional, cell-based; conditions: M14, 4 h
OVCAR-5 = assay: Cytotoxicity against human OVCAR5 cells after 4 hrs by MTT assay; format: functional, cell-based; conditions: OVCAR-5, 4 h
K562 = assay: Cytotoxicity against human K562 cells after 4 hrs by MTT assay; format: functional, cell-based; conditions: K562, 4 h
HL-60 = assay: Cytotoxicity against human HL60 cells after 4 hrs by MTT assay; format: functional, cell-based; conditions: HL-60, 4 h
A498 = assay: Cytotoxicity against human A498 cells after 4 hrs by MTT assay; format: functional, cell-based; conditions: A498, 4 h
A549 = assay: Cytotoxicity against human A549 cells after 4 hrs by MTT assay; format: functional, cell-based; conditions: A549, 4 h
SK-MEL-28 = assay: Cytotoxicity against human SK-MEL-28 cells after 4 hrs by MTT assay; format: functional, cell-based; conditions: SK-MEL-28, 4 h
IGROV-1 = assay: Cytotoxicity against human IGROV1 cells after 4 hrs by MTT assay; format: functional, cell-based; conditions: IGROV-1, 4 h
OVCAR-4 = assay: Cytotoxicity against human OVCAR4 cells after 4 hrs by MTT assay; format: functional, cell-based; conditions: OVCAR-4, 4 h
[2] = Cytotoxicity against human […] cells after 4 hrs by MTT assay; format: functional, cell-based
DU-145 = assay: Cytotoxicity against human DU145 cells after 4 hrs by MTT assay; format: functional, cell-based; conditions: DU-145, 4 h
Ramos [3] = assay: Cytotoxicity against human Ramos cells after 4 hrs by MTT assay; format: functional, cell-based
Summary of the method: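 Ramos Burkitt's lymphoma cells, kept in suspension in RPMI 1640 with 10% FBS, were seeded at 4 × 10^5 cells/ml in serum-free RPMI 1640. Compounds in RPMI-1640 were added immediately, then 4 h at 37 °C, 5% CO2. MTT was added for a further 2 h, formazan dissolved in acidic isopropanol (0.04 N HCl), and A590 read. Survival was calculated against untreated medium control; 1% Triton X-100 served as positive control.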

PC-3 = assay: Cytotoxicity against human PC3 cells after 4 hrs by MTT assay; format: functional, cell-based; conditions: PC-3, 4 h
HCC 2998 = assay: Cytotoxicity against human HCC2998 cells after 4 hrs by MTT assay; format: functional, cell-based; conditions: HCC 2998, 4 h
ACHN = assay: Cytotoxicity against human ACHN cells after 4 hrs by MTT assay; format: functional, cell-based
NCI-H460 = assay: Cytotoxicity against human NCI-H460 cells after 4 hrs by MTT assay; format: functional, cell-based; conditions: NCI-H460, 4 h
MDA-MB-468 = assay: Cytotoxicity against human MDA-MB-468 cells after 4 hrs by MTT assay; format: functional, cell-based; conditions: MDA-MB-468, 4 h
UO-31 = assay: Cytotoxicity against human UO31 cells after 4 hrs by MTT assay; format: functional, cell-based; conditions: UO-31, 4 h
NCI-H23 = assay: Cytotoxicity against human NCI-H23 cells after 4 hrs by MTT assay; format: functional, cell-based; conditions: NCI-H23, 4 h
CAKI-1 = assay: Cytotoxicity against human CAKI-1 cells after 4 hrs by MTT assay; format: functional, cell-based; conditions: CAKI-1, 4 h
[4] = read-out: LC50 (the source's name)

NCCNC(=O)C(CN)(Cc1ccc2ccccc2c1)Cc1ccc2ccccc2c1
IC50 (LOX IMVI): 0.62 µM | TGI (LOX IMVI): 1.7 µM | CC50 (LOX IMVI; [4]): 4.37 µM | IC50 (Hs-578T): 3.63 µM | TGI (Hs-578T): 3.47 µM | CC50 (Hs-578T; [4]): 7.94 µM | IC50 (SK-OV-3): 3.02 µM | TGI (SK-OV-3): 3.02 µM | CC50 (SK-OV-3; [4]): 5.5 µM | IC50 (EKVX): 2.69 µM | TGI (EKVX): 2.88 µM | CC50 (EKVX; [4]): 6.17 µM | IC50 (COLO 205): 0.34 µM | TGI (COLO 205): 0.35 µM | CC50 (COLO 205; [4]): 0.69 µM | Selectivity Index (Ramos [1]): 5.4 | IC50 (OVCAR-8): 3.39 µM | TGI (OVCAR-8): 3.72 µM | CC50 (OVCAR-8; [4]): 7.24 µM | IC50 (Malme-3M): 3.89 µM | TGI (Malme-3M): 3.8 µM | CC50 (Malme-3M; [4]): 7.24 µM | IC50 (NCI/ADR-RES): 3.16 µM | TGI (NCI/ADR-RES): 3.31 µM | CC50 (NCI/ADR-RES; [4]): 6.46 µM | IC50 (SNB-19): 2.95 µM | TGI (SNB-19): 3.02 µM | CC50 (SNB-19; [4]): 5.62 µM | IC50 (SK-MEL-2): 3.63 µM | TGI (SK-MEL-2): 3.63 µM | CC50 (SK-MEL-2; [4]): 6.92 µM | IC50 (NCI-H322M): 3.09 µM | TGI (NCI-H322M): 2.88 µM | CC50 (NCI-H322M; [4]): 5.89 µM | IC50 (M14): 3.16 µM | TGI (M14): 3.24 µM | CC50 (M14; [4]): 6.03 µM | IC50 (OVCAR-5): 2.95 µM | TGI (OVCAR-5): 3.02 µM | CC50 (OVCAR-5; [4]): 5.75 µM | IC50 (K562): 0.32 µM | TGI (K562): 0.62 µM | IC50 (HL-60): 0.48 µM | TGI (HL-60): 1.38 µM | IC50 (A498): 2.82 µM | TGI (A498): 2.34 µM | CC50 (A498; [4]): 5.01 µM | IC50 (A549): 2.51 µM | TGI (A549): 2.88 µM | CC50 (A549; [4]): 5.75 µM | IC50 (SK-MEL-28): 3.47 µM | TGI (SK-MEL-28): 3.47 µM | CC50 (SK-MEL-28; [4]): 5.89 µM | IC50 (IGROV-1): 3.16 µM | TGI (IGROV-1): 3.24 µM | CC50 (IGROV-1; [4]): 7.24 µM | IC50 (OVCAR-4): 2.82 µM | TGI (OVCAR-4): 2.82 µM | CC50 (OVCAR-4; [4]): 5.37 µM | IC50 [2]: 3.63 µM | TGI [2]: 4.57 µM | IC50 (DU-145): 2.57 µM | TGI (DU-145): 2.82 µM | CC50 (DU-145; [4]): 5.37 µM | IC50 (Ramos [3]): 4.1 µM | IC50 (PC-3): 3.09 µM | TGI (PC-3): 3.31 µM | CC50 (PC-3; [4]): 6.61 µM | IC50 (HCC 2998): 0.59 µM | TGI (HCC 2998): 1.26 µM | CC50 (HCC 2998; [4]): 3.98 µM | IC50 (ACHN): 2.75 µM | TGI (ACHN): 2.88 µM | CC50 (ACHN; [4]): 5.5 µM | IC50 (NCI-H460): 0.33 µM | TGI (NCI-H460): 0.51 µM | CC50 (NCI-H460; [4]): 1.7 µM | IC50 (MDA-MB-468): 2.75 µM | TGI (MDA-MB-468): 2.95 µM | CC50 (MDA-MB-468; [4]): 6.17 µM | IC50 (UO-31): 2.95 µM | TGI (UO-31): 2.95 µM | CC50 (UO-31; [4]): 6.03 µM | IC50 (NCI-H23): 3.09 µM | TGI (NCI-H23): 3.24 µM | CC50 (NCI-H23; [4]): 6.31 µM | IC50 (CAKI-1): 2.75 µM | TGI (CAKI-1): 3.02 µM | CC50 (CAKI-1; [4]): 6.17 µM
